# Laboratory results reported in ChEMBL document CHEMBL4513216, “Probing the Open Global Health Chemical Diversity Library for Multistage-Active Starting Points for Next-Generation Antimalarials” (ACS Infect Dis, 2020).
# Assay: Toxicity liver stage against HepG2, at 10uM
# Type: cell-based
# Design: test concentration 10 uM, cell line HepG2-A16-CD81EGFP
# Conditions: human, HepG2-A16-CD81EGFP cells; read-out: INHIBITION
# In short: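 Uninfected HepG2-A16-CD81EGFP cells, 3 × 10^3 per well, 1536-well, plated on prespotted compound at 10 μM final, parasite-free screening media added to match infected plates; puromycin 10 μM positive, DMSO 0.5% negative; run in parallel with 48 h PbLuc assay at 37 °C, 5% CO2; viability by CellTiter-Glo luminescence, normalized to controls.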
row,SMILES,cytotoxicity at 10 µM [%]
1,Cc1ccccc1C(N)c1ccncc1 (configuration not stated),-0.871
2,Cc1cc(C(=O)NCc2ccccn2)no1,-9.95
3,O=S1(=O)[C@@H](c2ccccc2)[C@H](CO)CN1C1CC1,-4.83
4,COC1CN(C(=O)CC(C)(C)C)CCC(=O)N(C)c2ccccc21 (configuration not stated),-4.7
5,COc1ccc(N2CCN(C(=O)COc3c(C)occc3=O)CC2)cc1,-2.67
6,CC1CC(=O)c2cc(C(=O)N3CCN(C)CC3)c(=O)[nH]c2C1 (configuration not stated),-6.32
7,Cc1noc(C)c1CCC(=O)NCCc1cccs1,-3.11
8,Cc1cc(F)ccc1S(=O)(=O)NCC(O)c1cccn1C (configuration not stated),-5.62
9,Cc1ncn(CCNC(=O)Nc2ccc(OC(F)(F)F)cc2)c(=O)c1C,-1.32
10,Cc1nc(N(C)C)nc(C)c1NS(=O)(=O)c1ccc(OC(F)(F)F)cc1,7.23
11,COc1cc(N2CC[C@@H]3O[C@@H](C(=O)NCCN(C)C)C[C@@H]32)ncn1,0.588
12,O=C(N1CCCC1)N1CCOCC2(C1)CN(c1ccccc1)C(=O)CO2 (configuration not stated),4.77
13,O=c1c2cnc(N3CCCCC3)nc2ccn1-c1ccccc1F,2.77
14,O=C(NCC1CCCO1)c1c(-n2cnnn2)sc2c1CCC2 (configuration not stated),-16.3
15,COCc1n[nH]/c(=N/C(=O)COc2cnc(C)cc2O)s1,5.84
16,CC(=O)c1cccc(NC(=O)Cn2cc(I)cn2)c1,-1.87
17,CCn1ncc(-c2cc(C(F)(F)F)nc(N3CCC(N)CC3)n2)c1C,-6
18,CCN(Cc1ccccc1)c1ncnc2c(C)nn(CC)c12,-2.48
19,CCCc1nc(NCCCOCC)c2c(n1)c(C)nn2CC,21.6
20,CSc1nc2ccsc2c(=O)n1CC(=O)N1CCCCC1C (configuration not stated),7.08
21,CCN1CCCC1(C)c1nc(C)cc(N)n1 (configuration not stated),-2.17
22,CN1CCN(CC2(O)CCCN(C(=O)Cc3cccc(O)c3)CC2)CC1 (configuration not stated),-4.86
23,O=C(NCCNC1CCCCC1)c1cccs1,-12.7

row,SMILES,cytotoxicity at 10 µM [%]
1,CCS(=O)(=O)N1C[C@H]2CC[C@](O)(c3ccc(C)cc3)[C@H]2C1,-23.2
2,O=C(CN1CCCC1)N1CCCC1c1nc(O)cc(-c2ccccn2)n1 (configuration not stated),-10.7
3,COc1cc(CC(=O)Nc2cccc(C(=O)N(C)C)n2)ccc1C,2.25
4,CC(NCC1(N(C)C)CCOCC1)c1ccc(Cl)cc1 (configuration not stated),-3.19
5,COCCNC(=O)N1CCC(NC(C)C)CC1,7.96
6,Cn1cc(C(NCCc2ccccn2)c2cccc(F)c2)cn1 (configuration not stated),9.73
7,NC(=O)c1cn(CC2CC2)c(C2CC2)n1,0.524
8,Cn1cc(C2(C)CN(C(=O)Nc3ccccc3F)CCO2)cn1 (configuration not stated),-5.23
9,Cc1ccc(C(=O)NCCCn2cccn2)c(=O)[nH]1,3.54
10,CC(=O)N1CCN(C(C)c2nnc(CC(C)C)o2)CC1 (configuration not stated),6.88
11,CCc1ccc(O)c(C(=O)N2CCCN(CC(=O)N(CC)CC)CC2)c1,6.62
12,COCc1nc(C(=O)NS(=O)(=O)c2ccc(C)c(C)c2)cs1,-8
13,CC(C)CC(NCc1cscn1)c1ccccn1 (configuration not stated),2.5
14,CN(Cc1ncnn1C)C(=O)CCCn1ccc2cc(Cl)ccc21,14.7
15,CS(=O)(=O)CCNC(=O)c1cc2ccccc2nc1N1CCCC1,-6.78
16,Cc1nc(-c2nnc[nH]2)sc1C(=O)N1CCCC1Cn1cccn1 (configuration not stated),11.8
17,Cc1ncc2c(n1)CN(CC(=O)N1CCc3sccc3C1)CC2,4.68
18,Cn1cc(C2(C)CN(Cc3ccc(Cl)c(F)c3)CCO2)cn1 (configuration not stated),4.98
19,COC(=O)c1sc2cccc(F)c2c1CNC(=O)C1CCCO1 (configuration not stated),-13.5
20,COc1cc2nc(NCc3cc(C)on3)nc(N)c2cc1OC,-3.34
21,CN(C)c1ccc(NC(=O)N2CCc3sccc3C2)cn1,-4.16
22,CC(C)(C)OC(=O)N1CCCCC1C(=O)NCc1cc[nH]n1 (configuration not stated),1.41
23,CN1CCN(c2nc(-c3cnn(C)c3)cs2)CC1,-0.186

row,SMILES,cytotoxicity at 10 µM [%]
1,COc1c(C2CCCN2C(=O)c2ccnn2C)c(C)nn1C (configuration not stated),2.55
2,CC(C)Cn1cnnc1C1CCCN1C(=O)OC(C)(C)C (configuration not stated),0.514
3,O=C(Nc1ccccc1Cn1cncn1)C1CCN(C2CCCCC2)C1 (configuration not stated),-5.14
4,CC(C)(CO)CCCNC(=O)N1CCc2c(F)ccc(F)c2C1,-2.18
5,OC[C@@H](O)CN(CCC(F)(F)F)c1ncccn1,2.41
6,Cc1ccc(CN(C)C(=O)CN2CCCC2c2cnn(C)c2)cc1 (configuration not stated),-1.6
7,CCc1sc(-c2nnc(CNC(C)Cn3cccn3)o2)cc1C (configuration not stated),0.749
8,O=C(CCN1CCOCC1)Nc1cccc(CNCc2ccsc2)c1,-4.66
9,CCc1csc(NC(=O)Nc2c(C)n[nH]c2C)n1,-3.41
10,CCn1c(CN(C)Cc2cnc(C)s2)nc2cc(F)ccc21,-31.9
11,Cn1cc(C2CCCN2C(=O)CCn2ccc3ccccc32)cn1 (configuration not stated),8.84
12,Cc1ccc(S(C)(=O)=O)cc1C(=O)NS(=O)(=O)c1ccc(Cl)cc1,-13.5
13,O=C(CCc1ccco1)Nc1cccc(S(=O)(=O)C(F)F)c1,-42.5
14,Cc1c(C2NC3(CCCC3)C(=O)N2CC2CC2)cc(C#N)n1C (configuration not stated),-1.99
15,CNC(=O)CC1CCN(C(=O)Nc2ccc(-c3cc[nH]n3)cc2)CC1,6.8
16,CCCS(=O)(=O)NCCc1ncc(C)s1,-9.31
17,CCOc1ncccc1CNC(=O)N1CCCC1c1ccncc1 (configuration not stated),21.2
18,Cc1cc(F)c(S(=O)(=O)NCCCN2CCC(O)CC2)cc1F,-25.9
19,NC(=O)Nc1cccc(Oc2ccccn2)c1,4.39
20,COC(=O)c1ccoc1COC(=O)CCc1ccc(OC)c(OC)c1,5.27
21,Cc1nc(COC[C@H]2CC[C@H]3[C@H](CCN3C(N)=O)O2)cs1,-81.2
22,O=C(CC1CC1)NCc1cn2c(n1)CN(C(=O)C1CCOCC1)CC2,-73.2
23,COCC(=O)N1CC[C@H]2O[C@@H](C)C[C@H]2C1,-66.1

row,SMILES,cytotoxicity at 10 µM [%]
1,O=C(O)C(c1cccc2c1OCC2)N1CCC(N2CCCC2)CC1 (configuration not stated),8.12
2,CC(c1cccc(-c2ccc(C(=O)O)cc2Cl)c1)N(C)C (configuration not stated),-2.25
3,COc1cc(C)ccc1C(=O)N1C[C@@H](CN(C)CCO)[C@@H](CO)C1,1
4,CS(=O)(=O)NC1CCN(Cc2ccc(OCc3ccccn3)cc2)CC1,1.63
5,CCn1ncc2c1NC(=O)CC2c1cnc(-c2ccccn2)nc1 (configuration not stated),-7.76
6,CN(Cc1ccc(C(=O)NCC2COCCO2)c(=O)[nH]1)CC(C)(C)C (configuration not stated),3.21
7,OCC1(CC2CC2)CCCN(Cc2cnc(C3CCCCC3)nc2)C1 (configuration not stated),-9.2
8,O=C(Nc1ccc(-c2cscn2)cc1)C1CCCN(Cc2ccon2)C1 (configuration not stated),0.414
9,CCc1ccc(OCCN(C)C(=O)c2ccncc2Cl)cc1,-2.91
10,Cc1cccc(CNCC2(O)CCCN(CC3CCCCC3)C2=O)n1 (configuration not stated),-10.5
11,CCC(CO)N(Cc1ccccn1)C(=O)c1ccc(C)c(Cl)c1 (configuration not stated),-0.054
12,CN(CCc1ccccc1)c1cnn(Cc2ccccn2)c(=O)c1,-7.03
13,Cc1nn(C)c(C)c1-c1c(-c2ccccc2)ncn1[C@H](CO)C(=O)O,-2.34
14,COc1ccc(C(=O)N2C[C@@H](C(=O)O)[C@H](c3ccccc3)C2)c(C)c1,5.23
15,COc1cnc(N2CCCC(c3ncc[nH]3)C2)nc1 (configuration not stated),-0.268
16,O=C(NCc1nnc2n1CCC2)c1ccc(C2CCCO2)s1 (configuration not stated),-12.4
17,CC(c1nccs1)N(C)S(=O)(=O)NCc1ccccc1 (configuration not stated),-2.34
18,CCC(O)Cn1nc(CCSC)nc1-c1ccc2[nH]ccc2c1 (configuration not stated),4.96
19,Cc1cc(C(=O)N2CCCCC2)ccc1NS(C)(=O)=O,-1.4
20,Cc1ccc2c(c1)C(NC(=O)C1CCN(S(C)(=O)=O)CC1)CC(C)(C)O2 (configuration not stated),2.22
21,CC(C)[C@@H](C)NC(=O)N1CCn2nc(C(=O)NCCN(C)C)cc2C1,2.62
22,Cc1cccc(=O)n1CCCNc1ncnc2c1CCNCC2,-9.53
23,CCCNC(=O)N1CCC(Oc2cc(C)ccc2F)(C(=O)O)CC1,-23.8

row,SMILES,cytotoxicity at 10 µM [%]
1,N#Cc1cccnc1N1CCC2(CCCN(C3CCOCC3)C2=O)C1 (configuration not stated),-9.21
2,O=C(c1cc(COc2ccc3c(c2)OCO3)[nH]n1)N1CCCC1,-0.526
3,COC(C(=O)N1CCN(c2cccc(Cl)c2)C(=O)C1)c1ccccc1 (configuration not stated),-9.09
4,CC(NC(=O)NCCCn1cncn1)c1ccc(F)cc1 (configuration not stated),-9.92
5,Cc1ccsc1CN(C)C(=O)c1cc2c([nH]c1=O)CCCC2=O,-5.36
6,CSc1ccc(CNC(c2ccc(F)cc2)c2nccn2C)cc1 (configuration not stated),-10.8
7,O=C(CCNc1ncccn1)Nc1cc(C(F)(F)F)c[nH]c1=O,-6.45
8,CCN(CC1CCOC1)C(=O)Nc1ccc(OCC(F)(F)F)nc1 (configuration not stated),-11.3
9,O=C(Cc1cn2ccsc2n1)N1CCCC(n2ccnc2)C1 (configuration not stated),-8.22
10,CC(C)C(CNC(=O)NCc1cc[nH]n1)N1CCOCC1 (configuration not stated),-7.48
11,Cn1cnc2c1CCN(Cc1cccc(C(N)=O)c1)C2,-16.8
12,Cc1ccc(C(=O)Nc2cn[nH]c2)cn1,-6.1
13,Cc1nc(C2CCCN2C(=O)c2cnns2)no1 (configuration not stated),-3.71
14,CC(NC(=O)N(C)Cc1ccsc1)c1ccc2c(c1)CCC(=O)N2 (configuration not stated),-7.23
15,CCn1ccnc1CN1CCCN(C(=O)c2sccc2C#N)CC1,-8.08
16,CC(Cn1cncc1-c1cnn(C2CCCCC2)c1)N1CCCCC1 (configuration not stated),2.87
17,Cc1nccn1-c1cccc(C2CCCN2)n1 (configuration not stated),10.6
18,CCOC(=O)[C@]12CCCN(Cc3nccs3)C[C@H]1CN(C(C)=O)C2,-2.99
19,Cn1cc(C2CC(=O)NC23CCN(Cc2cccc(F)c2)CC3)cn1 (configuration not stated),7.13
20,c1cc(CNCc2ccc3c(c2)CCO3)cc(N2CCOCC2)n1,11.1
